From PubChem BioAssay AID588752 (Vanderbilt Specialized Chemistry Center, 2011)
Activity calls are given as the source filed them. No rule for the calls is given here.

target: Muscarinic acetylcholine receptor M5 (Rattus norvegicus) (UniProt P08911); test: potentiation of ACh response at rat M5 – CHO cells, Fluo-4 calcium mobilization, selectivity assay, dose response (AID 588752); conditions: Fluo-4, ACh EC20, at 30 µM (top of the series)
Method in brief: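 Material: rat M5 stable CHO cell line. Also added: acetylcholine at EC20, then acetylcholine at EC80. Times: 144 s compound pre-incubation, 86 s to EC80, 37 °C. Detection: kinetic calcium fluorescence, Fluo-4 AM dye.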

Sequence of Muscarinic acetylcholine receptor M5 (Rattus norvegicus) (P08911 whole entry, looked up): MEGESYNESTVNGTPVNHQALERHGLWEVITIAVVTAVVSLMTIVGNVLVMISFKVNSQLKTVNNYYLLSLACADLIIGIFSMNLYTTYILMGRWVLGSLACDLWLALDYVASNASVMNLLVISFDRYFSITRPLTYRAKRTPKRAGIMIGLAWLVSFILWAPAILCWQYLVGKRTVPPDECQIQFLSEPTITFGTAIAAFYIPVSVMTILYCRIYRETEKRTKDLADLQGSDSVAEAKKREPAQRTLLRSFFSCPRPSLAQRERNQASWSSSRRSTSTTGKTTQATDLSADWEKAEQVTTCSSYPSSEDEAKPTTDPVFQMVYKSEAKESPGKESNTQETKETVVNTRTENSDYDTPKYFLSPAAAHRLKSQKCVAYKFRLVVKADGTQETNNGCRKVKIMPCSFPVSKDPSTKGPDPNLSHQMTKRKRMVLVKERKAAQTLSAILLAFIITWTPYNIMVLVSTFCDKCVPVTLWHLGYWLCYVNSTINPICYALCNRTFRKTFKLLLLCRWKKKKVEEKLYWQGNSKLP

outcome, inactive:
Cc1nc2sc(C(=O)NCc3ccccc3)c(N)c2c(C)c1Cl, Cc1nc2sc(C(=O)NCc3nccs3)c(N)c2c(C)c1Cl, Cc1nc2sc(C(=O)NCc3ccc4c(c3)OCO4)c(N)c2c(C)c1Cl, Cc1nc2sc(C(=O)NC3CC3)c(N)c2c(C)c1Cl, Cc1nc2sc(C(=O)NCc3cccnc3)c(N)c2c(C)c1Cl, Cc1nc2sc(C(=O)NCCc3ccncc3)c(N)c2c(C)c1Cl, Cc1nc2sc(C(=O)NCc3ccncc3)c(N)c2c(C)c1Cl, Cc1nc2sc(C(=O)NCc3cccc(F)c3F)c(N)c2c(C)c1Cl, Cc1nc2sc(C(=O)NCc3ccncn3)c(N)c2c(C)c1Cl
